ChEMBL document CHEMBL4007508, “Discovery and Pre-Clinical Characterization of Third-Generation 4-H Heteroaryldihydropyrimidine (HAP) Analogues as Hepatitis B Virus (HBV) Capsid Inhibitors” (J Med Chem, 2017)
Converted amounts (≈) assume the structure as drawn.

What was measured:
Hepatitis B virus = assay: Antiviral activity against HBV infected in human HepG2(2.2.15) cells assessed as decrease in HBV genome replication after 5 days by qPCR method; type: functional, cell-based; details: HepG2 2.2.15, 120 h
Method in brief: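 HepG2.2.15 cells (stable HBV genome, Hep G2-derived; DMEM-F12, 10% FBS, penicillin/streptomycin, 0.5 mg/mL G418) seeded 3 × 10^4/well, incubated overnight at 37 °C. Compounds serially half-log diluted in DMSO, then in medium; final DMSO 0.5%. HBV DNA extracted and quantified by qPCR.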

[1] = Cytotoxicity against HBV infected human HepDE19 cells assessed as decrease in cell viability after 5 days by CCK8 assay; type: cell-based
Method in brief: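 Tetracycline-inducible HBV HepDE19 cells seeded 5 × 10^3/well and treated with compounds. After 5 days, viability read by CCK-8 (2 h, 37 °C; absorbance 450 and 630 nm).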

[2] = Selectivity index, ratio of CC50 for HBV infected human HepDE19 cells to EC50 for HBV infected in human HepG2(2.2.15) cells
Method in brief: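 Selectivity index calculated as CC50 (HepDE19, CCK-8 viability after 5 days) divided by EC50 (HBV DNA reduction in HepG2.2.15 cells, qPCR).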

[3] = Solubility of compound in phosphate buffer at pH 6.5 after one night incubation by HPLC-UV method; type: physicochemical

SMILES | EC50 (Hepatitis B virus) [nM] | solubility [3] [µg/mL] | CC50 at 120 h [1] [nM] | Ratio CC50/EC50 [2]
COC(=O)C1=C(CN2CCN(C(C)=O)C[C@H]2C(=O)O)NC(c2nccs2)=N[C@H]1c1ccc(F)cc1Cl | > 1000 |  |  | 
CC1=C(C(=O)O)C(c2ccc(F)cc2Cl)N=C(c2nccs2)N1 (centres undefined) | > 1000 |  |  | 
CCOC(=O)C1=C(CN2CCOC[C@H]2C(=O)O)NC(c2nccs2)=N[C@H]1c1cccc(F)c1Br | 0.7 |  | 95000 | 
COC(=O)C1=C(CN2CCOC[C@H]2C(=O)O)NC(c2nccn2C)=N[C@H]1c1ccc(F)cc1Cl | 42 |  | 82000 | 1952
COC(=O)C1=C(CN2CCO[C@H](C(C)C)[C@H]2C(=O)O)NC(c2nccs2)=N[C@H]1c1ccc(F)cc1Cl | 5 |  | 81000 | 16200
COC(=O)C1=C(CN2CCOC[C@H]2C(=O)O)NC(c2ncco2)=N[C@H]1c1ccc(F)cc1Cl | > 1000 |  | > 100000 | 
CCOC(=O)C1=C(CN2CCOC[C@H]2C(=O)O)NC(c2nccs2)=N[C@H]1c1ccccc1Cl | 14 |  | > 100000 | >7143
CCOC(=O)C1=C(CN2CCOC[C@H]2C(=O)O)NC(c2nccs2)=N[C@H]1c1ccc(F)c(F)c1Br | 0.7 |  | 51000 | 72857
COC(=O)C1=C(CN2CCOC[C@H]2C(=O)O)NC(c2nc(C)cs2)=N[C@H]1c1ccc(F)cc1Cl | 7 |  | > 100000 | >14826
COC(=O)C1=C(CN2CCOC[C@H]2C(=O)O)NC(c2nccs2)=N[C@H]1c1ccc(F)c(F)c1Cl | 1 |  | > 100000 | >100000
COC(=O)C1=C(C)NC(c2ncc(F)cc2F)=N[C@H]1c1ccc(F)cc1Cl | 50 to 80 |  |  | 
COC(=O)C1=C(CN2CCOC[C@H]2CNS(C)(=O)=O)NC(c2nccs2)=N[C@H]1c1ccc(F)cc1Cl | 4 | 48 (≈ 86 µM) | 88000 | 22000
O=C(OCC(F)(F)F)C1=C(CN2CCOC[C@H]2C(=O)O)NC(c2nccs2)=N[C@H]1c1ccc(F)cc1Cl | 13 |  | 27000 | 2077
COC(=O)C1=C(CN2CCSCC2C(=O)O)NC(c2nccs2)=N[C@H]1c1ccc(F)cc1Cl (single isomer, unassigned) | 38 | 584 (≈ 1140 µM) | 60000 | 1579
CC(C)OC(=O)C1=C(CN2CCOC[C@H]2C(=O)O)NC(c2nccs2)=N[C@H]1c1ccc(F)cc1Cl | 17 |  | 72000 | 4235
CCOC(=O)C1=C(CN2CCOC[C@H]2C(=O)O)NC(c2nccs2)=N[C@H]1c1ccc(F)cc1 | 15 |  | 62000 | 4133
COC(=O)C1=C(C)NC(c2nc(C(=O)O)cs2)=NC1c1ccc(F)cc1Cl (centres undefined) | > 1000 |  |  | 
COC(=O)C1=C(CN2CCOCC2CO)NC(c2nccs2)=N[C@H]1c1ccc(F)cc1Cl (some centres undefined) | 5 | 475 (≈ 988 µM) | 74000 | 14800
COC(=O)C1=C(CN2CCCC[C@H]2C(=O)O)NC(c2nccs2)=N[C@H]1c1ccc(F)cc1Cl | > 1000 |  |  | 

SMILES | EC50 (Hepatitis B virus) [nM] | solubility [3] [µg/mL] | CC50 at 120 h [1] [nM] | Ratio CC50/EC50 [2]
COC(=O)C1=C(CN2CCOC[C@H]2CC(=O)O)NC(c2nccs2)=N[C@H]1c1ccc(F)cc1Cl | 600 | > 638 | > 100000 | >167
COC(=O)C1=C(C)NC(c2nccs2)=N[C@H]1c1ccc(F)cc1Cl | 80 | 16 (≈ 43.7 µM) | 83000 | 1038
COC(=O)C1=C(CN2CCOC[C@H]2CCC(=O)O)NC(c2nccs2)=N[C@H]1c1ccc(F)cc1Cl | 150 | > 697 | > 100000 | >667
CCOC(=O)C1=C(CN2CCOC[C@H]2C(=O)O)NC(c2nccs2)=N[C@H]1c1ccc(F)c(F)c1Cl | 0.6 |  | 29000 | 48333
CCOC(=O)C1=C(CN2CCOC[C@H]2C(=O)O)NC(c2nccs2)=N[C@H]1c1ccc(F)cc1Br |  |  | 72000 | 
COC(=O)C1=C(CN2CCOC[C@H]2C(=O)O)NC(c2nc(C3CC3)cs2)=N[C@H]1c1ccc(F)cc1Cl | 22 |  |  | 
COC(=O)C1=C(CN2CCNC[C@H]2C(=O)O)NC(c2nccs2)=N[C@H]1c1ccc(F)cc1Cl | > 1000 |  |  | 
COC(=O)C1=C(CN2CCOC[C@@]2(C)C(=O)O)NC(c2nccs2)=N[C@H]1c1ccc(F)cc1Cl | 20 | 600 (≈ 1180 µM) | > 100000 | 
COC(=O)C1=C(CN2CCOC(C(=O)O)C2)NC(c2nccs2)=N[C@H]1c1ccc(F)cc1Cl (some centres undefined) | 333 | > 592 | > 100000 | >300
CCOC(=O)C1=C(CN2CCOC[C@H]2C(=O)O)NC(c2nccs2)=N[C@H]1c1ccc(F)cc1F | 14 |  | > 100000 | >7143
COC(=O)C1=C(CN2CCOC[C@@H]2C(=O)O)NC(c2nccs2)=N[C@H]1c1ccc(F)cc1Cl | 79 |  | > 100000 | >1266
COC(=O)C1=C(CN2CCOC[C@H]2C(=O)O)NC(c2ncc(F)cc2F)=N[C@H]1c1ccc(F)cc1Cl | 8 |  | 23000 | 2875
CCOC(=O)C1=C(CN2CCOC[C@H]2C(=O)O)NC(c2nccs2)=N[C@H]1c1ccc(F)c(F)c1C | 0.6 |  | 97000 | 
COC(=O)C1=C(CN2CCOC[C@H]2C(=O)O)NC(c2nccs2)=N[C@H]1c1cccc(F)c1Cl | 4 |  | > 100000 | >25000
COC(=O)C1=C(CN2CCOC[C@H]2C(=O)O)NC(c2ncccn2)=N[C@H]1c1ccc(F)cc1Cl | > 1000 |  | > 100000 | 
COC(=O)C1=C(C)NC(c2nccs2)=NC1c1cccc(C(=O)O)c1 (centres undefined) | > 1000 |  |  | 
COC(=O)C1=C(CN2CCOC[C@H]2C(=O)O)NC(c2ncoc2C)=N[C@H]1c1ccc(F)cc1Cl | 14 |  | > 100000 | >7143
COC(=O)C1=C(CN2CCOC[C@H]2C(=O)O)NC(c2nccs2)=N[C@H]1c1ccc(F)cc1Br | 6 |  | > 100000 | 

Second part, led by results:

EC50 (Hepatitis B virus) [nM] | solubility [3] [µg/mL] | SMILES | CC50 at 120 h [1] [nM] | Ratio CC50/EC50 [2]
> 100 |  | COC(=O)C1=C(CN2CCOC[C@H]2C(=O)O)NC(c2nccs2)=N[C@H]1c1ccc(F)cc1C(F)(F)F | > 100000 | 
3 |  | CCOC(=O)C1=C(CN2CCOC[C@H]2C(=O)O)NC(c2nccs2)=N[C@H]1c1ccc(C)cc1Cl | > 100000 | >33333
3 | 205 (≈ 415 µM) | COC(=O)C1=C(CN2CCOC[C@H]2C(N)=O)NC(c2nccs2)=N[C@H]1c1ccc(F)cc1Cl | > 100000 | >33333
> 100 |  | CCOC(=O)C1=C(CN2CCOC[C@H]2C(=O)O)NC(c2nccs2)=N[C@H]1c1cccc(C#N)c1Cl |  | 
12 |  | CCCOC(=O)C1=C(CN2CCOC[C@H]2C(=O)O)NC(c2nccs2)=N[C@H]1c1ccc(F)cc1Cl | > 100000 | >8333
1 |  | COC(=O)C1=C(CN2CCOC[C@H]2C(=O)O)NC(c2nccs2)=N[C@H]1c1ccc(F)c(F)c1Br | 80000 | 80000
11 |  | COC(=O)C1=C(CN2CCOC[C@H]2C(=O)O)NC(c2nccs2)=N[C@H]1c1ccc(C)cc1Cl | > 100000 | >9091
3 |  | CCOC(=O)C1=C(CN2CCOC[C@H]2C(=O)O)NC(c2nccs2)=N[C@H]1c1ccc(Br)cc1Cl | 31000 | 
8 |  | COC(=O)C1=C(CN2CCOC[C@H]2C(=O)O)NC(c2nccs2)=N[C@H]1c1ccc(F)cc1C | > 100000 | 12500
> 100 |  | COC(=O)C1=C(CN2CCOC[C@H]2C(=O)O)NC(c2nccs2)=N[C@H]1c1ccc(F)cc1C1CC1 | > 100000 | 
> 100 |  | CCOC(=O)C1=C(CN2CCOC[C@H]2C(=O)O)NC(c2nccs2)=N[C@H]1c1cccc(Cl)c1Cl |  | 
190 |  | COCCOC(=O)C1=C(CN2CCOC[C@H]2C(=O)O)NC(c2nccs2)=N[C@H]1c1ccc(F)cc1Cl | > 100000 | >526
3 |  | CCOC(=O)C1=C(CN2CCOC[C@H]2C(=O)O)NC(c2nccs2)=N[C@H]1c1ccc(F)cc1C | > 100000 | >33333
> 1000 |  | N#CC1=C(CN2CCOC[C@H]2C(=O)O)NC(c2nccs2)=N[C@H]1c1ccc(F)cc1Cl |  | 
4 | < 1 | COC(=O)C1=C(CN2CCOC[C@H]2C(=O)OC)NC(c2nccs2)=N[C@H]1c1ccc(F)cc1Cl |  | 
> 100 |  | CCOC(=O)C1=C(CN2CCOC[C@H]2C(=O)O)NC(c2nccs2)=N[C@H]1c1ccc(C#N)cc1 |  | 
> 100 |  | CCOC(=O)C1=C(CN2CCOC[C@H]2C(=O)O)NC(c2nccs2)=N[C@H]1c1ccc(OC)cc1 |  | 
> 100 |  | CC(C)(C)OC(=O)C1=C(CN2CCOC[C@H]2C(=O)O)NC(c2nccs2)=N[C@H]1c1ccc(F)cc1Cl | 41000 | 
> 1000 |  | CCNC(=O)C1=C(CN2CCOC[C@H]2C(=O)O)NC(c2nccs2)=N[C@H]1c1ccc(F)cc1Cl |  | 
> 100 |  | COC(=O)C1=C(CN2CCOC[C@H]2C(=O)O)NC(c2nccs2)=N[C@H]1c1ccc(C(F)(F)F)cc1Cl | 50000 | 431
